From ChEMBL document CHEMBL1154198, “Chemical genetics of Plasmodium falciparum” (Nature, 2010) come the findings set out here.

Series [1] concerns Plasmodium falciparum. Briefly: ST_JUDE: Plasmodium falciparum 3D7 EC50 (uM) as measured by SYBR green dye. Format: functional, organism-based.
Series [2] has as its system Plasmodium falciparum. Put plainly: ST_JUDE: Plasmodium falciparum K1 EC50 (uM) as measured by SYBR green dye. In kind it is functional, organism-based.
Series [3] has as its system Plasmodium falciparum. Put plainly: ST_JUDE: Cytotoxicity against Plasmodium falciparum 3D7. Format: functional, organism-based. In outline:
(§1)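 Asexual P. falciparum grown in human erythrocytes, exposed to compounds for 72 h, and growth read as the DNA quantity in treated versus control cultures. Dose-response run at 12 concentrations from 10 μM to 5 nM.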

For series [4], the system named is Plasmodium falciparum. Put plainly: ST_JUDE: Cytotoxicity against Plasmodium falciparum K1. In kind it is functional, organism-based. An outline of the steps: as §1
Series [5] deals with Plasmodium falciparum. Put plainly: ST_JUDE: Cytotoxicity against Plasmodium falciparum V1/S. Format: functional, organism-based.
In a further series the test system is Toxoplasma gondii. Put plainly: ST_JUDE: Growth inhibition of to Toxoplasma gondii, in human U-2OS cells, as measured by luciferase. The settings on record: RH, U2OS. In kind it is functional, organism-based. An outline of the steps:
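T. gondii parasites engineered to express luciferase; drug sensitivity read by luminescence.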

A further series deals with Trypanosoma brucei. Put plainly: ST_JUDE: Cytotoxicity using luciferase to measure ATP as an indicator of the viability of Trypanosoma brucei. In kind it is functional, organism-based.
The subject of another series is Leishmania major. Briefly: ST_JUDE: Cytotoxicity using Alamar Blue to measure viability of Leishmania major. Format: functional, organism-based. In outline:
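L. major promastigotes; drug susceptibility read with Alamar Blue.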
(Resazurin is reduced to fluorescent resorufin, in cell work by metabolically active cells.)

Series [6] in a line: ST_JUDE: Cytotoxicity using luciferase to measure ATP as an indicator of the viability of human foreskin fibroblast cells (BJ). Format: toxicity, cell-based.
The nature of series [7]: ST_JUDE: Cytotoxicity using luciferase to measure ATP as an indicator of the viability of human epithelial hepatocellular carcinoma cells (HepG2). In kind it is toxicity, cell-based.
The nature of series [8]: ST_JUDE: Cytotoxicity using luciferase to measure ATP as an indicator of the viability of human epithelial embryonic kidney cells (HEK293). Format: toxicity, cell-based.
Series [9] can be described thus: ST_JUDE: Cytotoxicity using luciferase to measure ATP as an indicator of the viability of human Burkitt''s lymphoma lymphoblast cells (Raji). Format: toxicity, cell-based.
Series [10] relates to Plasmodium falciparum. Briefly: ST_JUDE: Cytotoxicity against Plasmodium falciparum Dd2. In kind it is functional, organism-based.
For series [11], the system named is Plasmodium falciparum. Put plainly: ST_JUDE: Cytotoxicity against Plasmodium falciparum W2. In kind it is functional, organism-based.
Series [12] relates to Plasmodium falciparum. Briefly: ST_JUDE: Cytotoxicity against Plasmodium falciparum SB-A6. In kind it is functional, organism-based.
Series [13] concerns Plasmodium falciparum. Briefly: ST_JUDE: Cytotoxicity against Plasmodium falciparum D10 transfected with yeast DHOD. Format: functional, organism-based.

Broadly, the EC50 is the concentration needed to bring the measured effect to its halfway point. Read a high EC50 as weaker potency. With `CCN(CC)Cc1cc(Nc2ccnc3cc(Cl)ccc23)ccc1O`, the EC50 is 0.0286 µM in the series with Plasmodium falciparum [1]; 0.0261 µM in the series with Plasmodium falciparum [2]; 0.0443 µM in the series with Plasmodium falciparum [3]; 0.0426 µM in the series on Plasmodium falciparum [4]; 0.045 µM in the series with Plasmodium falciparum [5]; > 22.1 µM with Toxoplasma gondii. Moreover, the EC50 in the series with Trypanosoma brucei was > 38.6 µM; with Leishmania major, > 17.2 µM; in series [6], > 40.2 µM; in series [7], > 40.2 µM; in series [8] it was > 40.2 µM; in [9], > 40.2 µM. Also, the EC50 in the series with Plasmodium falciparum [10] turned out to be 0.0744 µM; in the series on Plasmodium falciparum [11], 0.012 µM; in the series on Plasmodium falciparum [12], 0.0325 µM; with Plasmodium falciparum [13], 0.0499 µM.

Consider `Cc1ccc(N2C(N)=NC(N)=NC2(C)C)cc1`, for which the EC50 in the series on Plasmodium falciparum [1] is 0.0333 µM; in the series on Plasmodium falciparum [2] it was 0.989 µM; in the series with Plasmodium falciparum [3], 0.0214 µM; with Plasmodium falciparum [4], 0.676 µM; in the series on Plasmodium falciparum [5] it was > 8.97 µM; with Toxoplasma gondii, 5.71 µM. The EC50 was > 33.5 µM with Trypanosoma brucei; > 15 µM in the series on Leishmania major; > 34.9 µM in series [6]; > 34.9 µM in [7]; > 34.9 µM in series [8]; > 34.9 µM in series [9]. Besides, the EC50 in the series with Plasmodium falciparum [10] was 2.03 µM; in the series with Plasmodium falciparum [11], 0.729 µM; in the series on Plasmodium falciparum [12] it was 0.0151 µM; in the series on Plasmodium falciparum [13] it was 0.785 µM.

Turning to `CC(C)(C)NC(=O)c1cn(C2CCCCC2)cc(C(=O)NC2CCN(Cc3ccccc3)C2)c1=O` (stereo not given), the EC50 in the series with Plasmodium falciparum [1] was 0.658 µM; in the series on Plasmodium falciparum [2] it was 4.09 µM; in the series with Plasmodium falciparum [3], 0.787 µM; with Plasmodium falciparum [4] it was 1.98 µM; in the series on Plasmodium falciparum [5] it was 4.84 µM; in the series with Toxoplasma gondii, > 15.7 µM. In addition, the EC50 in the series with Trypanosoma brucei is 19.9 µM; in the series on Leishmania major, > 12.3 µM; in [6] it was > 28.7 µM; in [7], > 28.7 µM; in [8] it was > 28.7 µM; in [9] it was > 28.7 µM. The EC50 worked out at 0.507 µM in the series on Plasmodium falciparum [10], 2.14 µM with Plasmodium falciparum [11], 0.704 µM in the series with Plasmodium falciparum [12] and 1.53 µM in the series with Plasmodium falciparum [13].

On to `CCOC(=O)c1cnc2c(OC)cccc2c1Nc1ccc(OC)c(OC)c1`, for which the EC50 in the series with Plasmodium falciparum [1] was 0.858 µM; with Plasmodium falciparum [2], 0.804 µM; with Plasmodium falciparum [3], 0.476 µM; in the series with Plasmodium falciparum [4], 0.651 µM; with Plasmodium falciparum [5], 0.865 µM; in the series with Toxoplasma gondii, > 24.7 µM. Moreover, the EC50 in the series with Trypanosoma brucei is > 43.2 µM; in the series on Leishmania major it was > 19.3 µM; in series [6] it was > 45.1 µM; in series [7] it was > 45.1 µM; in series [8] it was > 45.1 µM; in series [9], > 45.1 µM. Further, the EC50 was 0.676 µM in the series with Plasmodium falciparum [10], 2.7 µM in the series on Plasmodium falciparum [11], > 11.6 µM with Plasmodium falciparum [12] and > 11.6 µM in the series on Plasmodium falciparum [13].

Take `CC(C)CN1C(=O)c2ccccc2C(C(=O)Nc2ccc(F)c(Cl)c2)C1c1cccs1` (stereo not given): the EC50 in the series on Plasmodium falciparum [1] was 0.0897 µM; with Plasmodium falciparum [2], 0.173 µM; with Plasmodium falciparum [3], 0.378 µM; with Plasmodium falciparum [4], 0.421 µM; in the series with Plasmodium falciparum [5], 1.68 µM; in the series on Toxoplasma gondii, > 23.2 µM. Also, the 50% effective concentration (EC50) is 2.62 µM with Trypanosoma brucei; > 18.1 µM in the series with Leishmania major; > 42.3 µM in series [6]; 38.1 µM in series [7]; > 42.3 µM in series [8]; > 42.3 µM in series [9]. For the same compound, the EC50 in the series on Plasmodium falciparum [10] was found to be 0.421 µM; with Plasmodium falciparum [11], 0.152 µM; in the series on Plasmodium falciparum [12], 1.39 µM; with Plasmodium falciparum [13], 1.31 µM.

Consider `COc1ccccc1/N=C1\C=C(NS(=O)(=O)c2ccc(C(C)C)cc2)c2ccccc2C1=O`, for which the EC50 was 0.598 µM in the series with Plasmodium falciparum [1]; 0.132 µM in the series with Plasmodium falciparum [2]; 0.45 µM in the series on Plasmodium falciparum [3]; 0.289 µM with Plasmodium falciparum [4]; 0.28 µM in the series with Plasmodium falciparum [5]; > 18.9 µM with Toxoplasma gondii. Also, the 50% effective concentration (EC50) in the series with Trypanosoma brucei was 1.79 µM; in the series with Leishmania major it was > 14.8 µM; in [6] it was > 34.5 µM; in [7] it was > 34.5 µM; in series [8], > 34.5 µM; in series [9], > 34.5 µM. Further, the EC50 in the series on Plasmodium falciparum [10] was 0.627 µM; in the series on Plasmodium falciparum [11] it was > 8.87 µM; with Plasmodium falciparum [12] it was 0.19 µM; with Plasmodium falciparum [13], 0.343 µM.

Take `CCOc1ccc(N(C(C)=O)C2=C(N(C)C)C(=O)c3ccccc3C2=O)cc1`: the EC50 in the series on Plasmodium falciparum [1] stood at 0.0055 µM; in the series with Plasmodium falciparum [2] it was 0.0075 µM; with Plasmodium falciparum [3] it was 0.0027 µM; in the series with Plasmodium falciparum [4], 0.0035 µM; with Plasmodium falciparum [5] it was 0.0055 µM; in the series on Toxoplasma gondii, 10.6 µM. Also, the EC50 with Trypanosoma brucei is 1.24 µM; in the series with Leishmania major it was > 12.9 µM; in series [6], 11.2 µM; in [7], 4.82 µM; in [8], > 30.2 µM; in [9] it was 0.353 µM. For the same compound, the EC50 stood at 0.0063 µM in the series on Plasmodium falciparum [10], 0.0085 µM with Plasmodium falciparum [11], 0.001 µM with Plasmodium falciparum [12] and 0.001 µM with Plasmodium falciparum [13].

As to `C=CC[n+]1c(C=C2C=CN(CC)C=C2)sc2ccccc21`, the EC50 in the series with Plasmodium falciparum [1] is 0.425 µM; with Plasmodium falciparum [2], 0.305 µM; with Plasmodium falciparum [3] it was 1 µM; in the series on Plasmodium falciparum [4], > 7.25 µM; in the series on Plasmodium falciparum [5] it was 1.27 µM; in the series with Toxoplasma gondii it was > 15.5 µM. Besides, the EC50 is 1.51 µM in the series with Trypanosoma brucei; 0.0208 µM in the series with Leishmania major; > 28.2 µM in series [6]; > 28.2 µM in series [7]; > 28.2 µM in [8]; 1.24 µM in series [9]. Moreover, the EC50 in the series with Plasmodium falciparum [10] is 0.696 µM; in the series with Plasmodium falciparum [11], > 7.25 µM; with Plasmodium falciparum [12] it was 1.31 µM; in the series with Plasmodium falciparum [13], 1.29 µM.

Take `CCCCN(CCCC)CC(O)COc1ccccc1C(=O)Nc1ccccc1` (stereo not given): the EC50 was 0.059 µM with Plasmodium falciparum [1]; 0.0424 µM in the series with Plasmodium falciparum [2]; 0.108 µM in the series on Plasmodium falciparum [3]; 0.0393 µM in the series with Plasmodium falciparum [4]; 0.0545 µM with Plasmodium falciparum [5]; > 29.2 µM in the series on Toxoplasma gondii. The EC50 is 21.3 µM in the series with Trypanosoma brucei; > 22.8 µM in the series on Leishmania major; > 53.2 µM in series [6]; > 53.2 µM in [7]; > 53.2 µM in series [8]; > 53.2 µM in series [9]. The EC50 with Plasmodium falciparum [10] is 0.0692 µM; in the series with Plasmodium falciparum [11], 0.202 µM; with Plasmodium falciparum [12], 0.144 µM; in the series with Plasmodium falciparum [13], 0.163 µM.

Regarding `C=CCN1C=CC=C/C1=C\c1sc2ccccc2[n+]1C`, the half-maximal effective concentration (EC50) in the series with Plasmodium falciparum [1] was 1.99 µM; in the series on Plasmodium falciparum [2], 1.2 µM; in the series with Plasmodium falciparum [3] it was 1.19 µM; in the series on Plasmodium falciparum [4], 0.94 µM; with Plasmodium falciparum [5] it was > 9.08 µM; with Toxoplasma gondii, > 19.4 µM. Besides, the EC50 is 10.7 µM in the series with Trypanosoma brucei; 0.0503 µM in the series on Leishmania major; > 35.4 µM in series [6]; > 35.4 µM in series [7]; > 35.4 µM in series [8]; 8.34 µM in series [9]. Moreover, the results for the EC50 with Plasmodium falciparum [11], in the series with Plasmodium falciparum [12] and in the series on Plasmodium falciparum [13] were 6.16 µM, 2.98 µM and 5.69 µM, respectively.

`COC(=O)C1=CNC=C(C(=O)OC)C1c1ccc(Cl)c(Cl)c1`: the EC50 was 0.843 µM in the series with Plasmodium falciparum [1]; 1.67 µM in the series on Plasmodium falciparum [2]; 0.772 µM with Plasmodium falciparum [3]; 1.36 µM in the series on Plasmodium falciparum [4]; 1.78 µM in the series on Plasmodium falciparum [5]; > 25.1 µM in the series on Toxoplasma gondii. In addition, the EC50 in the series with Trypanosoma brucei was 17.1 µM; in the series with Leishmania major, > 19.6 µM; in series [6], > 45.8 µM; in [7], > 45.8 µM; in [8], > 45.8 µM; in series [9], > 45.8 µM. Also, the EC50 is 0.78 µM in the series on Plasmodium falciparum [10], 0.9 µM in the series with Plasmodium falciparum [11], > 11.8 µM with Plasmodium falciparum [12] and > 11.8 µM in the series with Plasmodium falciparum [13].
